Reference: ChEMBL document CHEMBL4513216, “Probing the Open Global Health Chemical Diversity Library for Multistage-Active Starting Points for Next-Generation Antimalarials” (ACS Infect Dis, 2020)

Experiment: Toxicity liver stage against HepG2, at 10uM
Format: cell-based
Set-up: test concentration 10 uM, cell line HepG2-A16-CD81EGFP
Settings: human, HepG2-A16-CD81EGFP cells; read-out: INHIBITION
In short: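 Uninfected HepG2-A16-CD81EGFP cells, 3 × 10^3 per well, 1536-well, plated on prespotted compound at 10 μM final, parasite-free screening media added to match infected plates; puromycin 10 μM positive, DMSO 0.5% negative; run in parallel with 48 h PbLuc assay at 37 °C, 5% CO2; viability by CellTiter-Glo luminescence, normalized to controls.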

Structure (SMILES) | cytotoxicity at 10 µM [%]
COc1ccccc1C(=O)Nc1ccc([C@@H](O)[C@H]2COCC(=O)N2)cc1 | 1.17
CN1C[C@@H](NC(=O)C2CC2)C[C@H]1c1nc(-c2cnccn2)no1 | 0.611
O=C(NCCO)c1cc(-c2ccc3c(c2)CCO3)n[nH]1 | -11.9
COCCNc1nc(N2CCCC2)nc2nccnc12 | 0.649
COc1ccc(NC(=O)c2nc(C)sc2C(C)C)cn1 | 0.847
Cn1c(CN2CCOCC2)cc(=O)c(O)c1CN1CCCC1 | -1.07
COc1ncccc1C(=O)N1CC(c2nc(-c3cccs3)no2)C1 | -21.5
Cc1nccn1-c1ccc(=O)n(CCNC(=O)c2ccccn2)n1 | -11.3
CC(=O)N1CCc2[nH]c(=O)ccc2C1 | 0.351
O=C1Nc2ccccc2C1C1CCN(C(=O)C2CC2)CC1 (stereo unspecified) | -1.24
O=C(C1CCCC1)N1C[C@@H]2CCNC[C@@H]21 | -0.155
CCOCc1cnc2n1CCN(C(=O)C1=CCCC1)C2C (stereo unspecified) | -2.42
CN(C)CC(=O)N1C[C@@H](Oc2ccccn2)[C@H]2OCCC[C@H]21 | 9.11
CCc1ccc(-n2nnc(C(=O)O)c2-c2ccncc2)cc1 | 3.02
O=C(Cn1ccc2ccc(F)cc21)NCc1ccc(C(=O)O)cc1 | 6.86
COCC(=O)NCCn1ccc2c(OC)cccc21 | 3.07
O=C(COc1coc(CN2CCOCC2)cc1=O)c1ccc(Cl)cc1 | -10.6
Cn1ncc(C(=O)O)c1C(=O)Nc1nc2ccc(Br)cc2s1 | 12.5
Cn1ncc(Cl)c1C(=O)NCCN1CCC(O)(c2ccc(F)cc2)CC1 | 4.71
Cc1cc(N2CCN(C(=O)c3cccnc3)CC2)nc(C)n1 | 4.28
NC(=O)c1cn[nH]c1C1CCCN1C(=O)c1ccccc1 (stereo unspecified) | 0.00505
CCC(CN1CCCC1)NC(=O)Cc1c(C)[nH]c2cc(C)cc(C)c12 (stereo unspecified) | 2.73
CCC(CN1CCOCC1)NC(=O)Cc1c(C)[nH]c2cc(C)cc(C)c12 (stereo unspecified) | 19.6

Structure (SMILES) | cytotoxicity at 10 µM [%]
CC(C)c1ncc(CN2CCOC(C(=O)Nc3ccccc3)C2)cn1 (stereo unspecified) | -25.3
Cc1ccc(-c2cc(N)c(=O)n(CC(=O)NC3CCCC3)n2)s1 | -20.3
CC(=O)N1CCCC(Cc2cnc(C(=O)N3CCC(C)CC3)cn2)C1 (stereo unspecified) | 4.82
CC(C)Nc1nnc(SCc2nnc(C(C)(C)C)o2)s1 | -0.386
O=c1oc(-c2cccs2)nn1CC1(O)CCCCC1 | 8.52
CC(C)c1nc(C2CCCN2C(=O)c2cc(Cl)c[nH]2)no1 (stereo unspecified) | 0.585
N#Cc1ccc(S(=O)(=O)NC(=O)C2CC(c3ccccc3)=NO2)cc1 (stereo unspecified) | 0.462
COCC(O)CN1CCC(NC(=O)c2cccc(C)c2)CC1 (stereo unspecified) | 1.44
O=C(NCCNc1ncccn1)NCCSC(F)(F)F | 5.81
CSC(C)C(=O)NS(=O)(=O)CCc1ccccc1 (stereo unspecified) | 2.88
Cc1cc(NC(=O)NC(C)CO)ccc1OCC(F)(F)F (stereo unspecified) | 5.2
CC(C)(C)c1nc(CNc2cc3c(cc2Cl)NC(=O)CO3)no1 | -0.438
N#Cc1cccc(OCc2ccoc2C(=O)N2CCCCCC2)c1 | 9.91
CSc1ccc(C(C)NC(=O)c2cc(C)on2)cc1 (stereo unspecified) | 6.01
Cc1cc(C)cc(N(C)S(=O)(=O)c2cc3c(c(C(=O)O)c2)OCCO3)c1 | -4.02
Cn1cc(C(=O)CC2CCCN2C(=O)c2ccc(Cl)cn2)cn1 (stereo unspecified) | -9.23
CCNC(=O)NC(=O)CNC(C)(CC)c1nccs1 (stereo unspecified) | 7.93
O=c1[nH]c(CN2CCN(CC(F)(F)F)CC2)nc2ccccc12 | 10.2
CCc1nc(CCNC(=O)NC2CCN(C(C)C)C2)sc1C (stereo unspecified) | -7.63
CC(C(=O)Nc1ccc(Cl)cn1)N1CCc2nn(C)c(=O)cc2C1 (stereo unspecified) | 4.81
CS(=O)(=O)c1ccc(OCCNCc2cccc(Cl)c2)cc1 | -4.43
CCc1csc(C2CCCN(C(=O)c3ccncc3)C2)n1 (stereo unspecified) | 5.9
CC(C)(CNC(=O)C(C)(C)c1ccccc1F)C(N)=O | 6.38

Structure (SMILES) | cytotoxicity at 10 µM [%]
Cc1noc(CNc2cccc(C(=O)N3CCCC(O)C3)c2)n1 (stereo unspecified) | -0.961
O=C(NCCO)NCC(c1ccccc1)N1CCc2sccc2C1 (stereo unspecified) | 1.96
CC(NC(=O)Nc1nccs1)c1ccncc1 (stereo unspecified) | -9.98
CN(CC(=O)NCC(=O)Nc1ccc(F)cc1)Cc1cccs1 | 0.369
N#Cc1cccc(S(=O)(=O)NC(=O)COCC(F)(F)F)c1 | -0.828
CNC(=O)c1cccnc1N1CCC(OCc2ccccc2)CC1 | 2.49
N#Cc1ccc(NCCCOCC2CCCO2)c(F)c1 (stereo unspecified) | 0.536
c1ccc(-c2noc(C3CCN(CCn4cccn4)CC3)n2)cc1 | 2.86
O=C(C1CC(=O)N(c2ccccc2Br)C1)N1CCC2(CC1)OCCO2 (stereo unspecified) | 11.3
O=C(NCC1CC1)Nc1cccc(N2CCN(CC3CC3)CC2)c1 | -13.3
Cc1c(C(=O)NCC2CCN(C)C2)n(C)c2c(C)cccc12 (stereo unspecified) | 10.1
O=C1CCCCCN1CCC(=O)N1CCCC(c2ccn[nH]2)C1 (stereo unspecified) | 9.01
Cc1n[nH]c(C)c1CCN(C)C(=O)c1ccc(CN2CCCCC2)cc1 | -9.9
CN(C)CC1(O)CCCN(Cc2cnc(-c3ccco3)nc2)CC1 (stereo unspecified) | -8.58
Cc1cccc(NC(=O)N2CCOCC(CN(C)C)C2)c1C (stereo unspecified) | 14.7
Cc1ccc(F)cc1-n1c(COC(C)C)n[nH]c1=O | 4.72
CSc1ccc(C(=O)C2CCCN(C(=O)CCn3cnnn3)C2)cc1 (stereo unspecified) | 6.03
OC1CCN(CCNc2ncc3c(n2)CCN3c2ccccc2)CC1 | 5.84
CCCc1cc(C(=O)N(C)Cc2cccc3cnccc23)n(C)n1 | 0.109
COc1ccc(CCCC(=O)N2C[C@H](C3CC3)[C@@H](N(C)C)C2)cc1 | 0.624
C=C(C)COc1ccc(C(=O)NCC2CC(CC)=NO2)cc1 (stereo unspecified) | -48.2
COc1ccccc1OC1CCN(Cc2cccnc2)CC1 | -1.7
Cc1cc(C)c2c(C(=O)N(C)C)cc(-c3cnc(N)nc3)nc2c1 | -8.87

Structure (SMILES) | cytotoxicity at 10 µM [%]
CN1CCC(N(C)C[C@H]2CC[C@@H](Cc3ccc4occc4c3)O2)CC1 | -9.27
COc1cc(NC2CCS(=O)(=O)CC2)ncn1 | -3.71
COc1ncc(CN(C)C(C)c2cccnc2)cn1 (stereo unspecified) | 13
C[C@@H]1CN(Cc2nc(C(N)=O)no2)CC[C@@]1(O)C1CC1 | -50.3
O=C(NCCc1csc(-c2cnccn2)n1)c1cnn[nH]1 | 6.46
CN(Cc1csc(-c2cccs2)n1)Cc1ncccc1C(=O)O | -11.5
CCc1cnc(C)nc1NCC(O)CN1CCCCCC1 (stereo unspecified) | 3.26
Cn1ccnc1SCCNC1CCN(c2ncccn2)CC1 | -7.63
CCc1cc(NCCc2cc(F)cc(F)c2)n2nccc2n1 | 19.5
CN(C(=O)c1ccc(C2CCCO2)s1)C1CCS(=O)(=O)CC1 (stereo unspecified) | 1.72
C[C@@H]1CN(Cc2nnc(-c3cccnc3)o2)CC[C@]1(C)O | 10.1
CN(Cc1noc(C2CC2)n1)C1CCCN(c2cccnn2)C1 (stereo unspecified) | -2.66
CCn1cc(CN2CCCN(C(=O)CCSC)CC2)cn1 | -1.11
Cc1cc(C2CCCN2Cc2ccc(S(=O)(=O)N(C)C)o2)on1 (stereo unspecified) | -4.11
Cc1nn(C)c(N(C)C)c1CNCCCN(C(C)C)S(C)(=O)=O | 1.07
CN(C)c1cc2c(nn1)CCN(C(=O)Cc1ccc3c(c1)CCC3)C2 | -5.98
Cn1cnc2c1CCN(Cc1csc(-c3ccco3)n1)C2 | -17.4
Cc1ccc(O)c(C(=O)N2CCCC(NC(=O)C(C)C)C2)c1 (stereo unspecified) | -0.988
Cc1cnn(CC2CCCN2C(=O)c2ccccc2-n2cccn2)c1 (stereo unspecified) | -4.16
Cc1noc(C(C)C)c1C(=O)NCc1cccc(N(C)C)c1 | -1.91
CN(C)c1cc(CNC(=O)Nc2ccc(S(C)(=O)=O)nc2)ccn1 | 0.71
CC(C)(C)n1cc(C(=O)N2CCCN(Cc3cccs3)CC2)cn1 | -5.95
CNc1nc(CNC(=O)Nc2ccccc2SC)cs1 | -7.95

Structure (SMILES) | cytotoxicity at 10 µM [%]
O=C(CCCc1ncc(-c2ccccc2)o1)N1CCN(CCO)CC1 | -4.69
OC(COc1ccccc1)CN1CCc2c(ncn2C2CC2)C1 (stereo unspecified) | 2.48
Cc1cc(C)n(CC2CCCCN2C(=O)c2ccc3nncn3c2)n1 (stereo unspecified) | 0.168
CC(=O)N1CCN(C(=O)C(C)n2cncn2)CC1 (stereo unspecified) | 1.64
CCc1n[nH]c(C2CN(C(=O)c3ccsc3)CCO2)n1 (stereo unspecified) | 2.24
CCn1nc(C)cc1C(=O)Nc1cc(F)ccc1OCC1CCCO1 (stereo unspecified) | 2.89
Cc1ccnn1CCC(=O)N1CCCC1c1cc2cccnc2[nH]1 (stereo unspecified) | 9.17
O=C(CCN1CCCC1)Nc1c2c(cc3c1CCC3)CCC2 | 6.3
Cc1occc1C(=O)N1Cc2nccn2CC(CN2CCOCC2)C1 (stereo unspecified) | -117
O=C(NCc1ccco1)[C@@H]1CC[C@@H]2[C@@H](CCN2Cc2ccc(F)cc2)O1 | -0.748
CCN1CCc2cc(-c3cncn3CC(=O)NC(C)(C)C)ccc21 | -18.9
O=C(C1CCC1)N1C[C@@H]2CCN(c3cccnc3)C[C@@H]2C1 | -2.13
CNC(=O)[C@@H](c1ccccc1OC)N1CCC[C@H]1C(=O)NCCN(C)C | -5.12
CC(=O)N1CC(=O)N(c2cnn(C)c2)CC12CCN(Cc1cccs1)C2 (stereo unspecified) | 2.26
CCN1CCn2c(C)cnc2C12CCN(C(=O)NC)CC2 | 0.906
CS(=O)(=O)N[C@@H]1CN(Cc2ccco2)C[C@@H]2CCCO[C@@H]21 | 6.15
CO[C@@H]1CCN(Cc2cnn(C)c2)[C@@H]2CN(Cc3cccnc3)C[C@@H]21 | 8.47
O=C(Nc1ccccc1)[C@H]1C[C@H]2CN(S(=O)(=O)c3ccccc3)C[C@@H]1O2 | 5.8
CC(C)n1c(=O)[nH]c2cn(-c3ccccc3)c(=O)n21 | -7.01
